Calls of active or inactive are those of the source.
Experiments:
[1] = biological target: T1, von Hippel-Lindau disease tumor suppressor/Bromodomain-containing protein 4 (Homo sapiens) (UniProt O60885+P40337); assay: PROTAC activity at BRD4/VHL E3 ligase in human LS174T cells assessed as BRD4 protein degradation at 1 µM for 2 hrs by Immunofluorescence analysis
[2] = biological target: T1, von Hippel-Lindau disease tumor suppressor/Bromodomain-containing protein 4 (Homo sapiens); assay: PROTAC activity at BRD4/VHL E3 ligase in human fibroblast cells assessed as decrease in BRD4 protein degradation at 100 to 250 nM for 24 hrs by Western blot analysis; format: cell-based; conditions: dose 100-250 nM
In short: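 Normal human dermal fibroblasts in 10% FCS medium were treated with 100 or 250 nM PROTAC. BRD4 and MYC protein were assessed by western blot (15 µg RIPA lysate, 10% SDS-PAGE, primary 1:1,000 overnight at 4 °C), with GAPDH/β-actin as loading control.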

[3] = biological target: T1, von Hippel-Lindau disease tumor suppressor/Bromodomain-containing protein 4 (Homo sapiens); assay: PROTAC activity at BRD4/VHL E3 ligase in human HT-29 cells assessed as decrease in MYC protein expression at 5 to 10 uM for 24 hrs by Western blot analysis; format: cell-based; conditions: dose 5-10 µM
In short: (§1)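 Eight CRC lines exposed 24 h to PROTAC at 5 or 10 µM (stocks 2 mM in DMSO, diluted in PBS or medium). Lysis in RIPA with protease/phosphatase inhibitors and 2.5 mmol/l DTT; 15 µg protein on 10% SDS-PAGE, semi-dry transfer to nitrocellulose. Anti-BRD4 or anti-MYC at 1:1,000 overnight at 4 °C; GAPDH or β-actin loading control; chemiluminescence.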

[4] = biological target: T1, von Hippel-Lindau disease tumor suppressor/Bromodomain-containing protein 4 (Homo sapiens); assay: PROTAC activity at BRD4/VHL E3 ligase in human LS174T cells assessed as BRD4 protein degradation at 250 nM for 2 hrs by Western blot analysis; format: cell-based
In short: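 LS174t cells were exposed to PROTAC for 2 h. For washout, the PROTAC was removed by changing the culture medium and cells were harvested 22 h later. BRD4 was assessed by western blot (15 µg lysate, 10% SDS-PAGE, chemiluminescence), normalised against GAPDH/β-actin.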

[5] = biological target: T1, von Hippel-Lindau disease tumor suppressor/Bromodomain-containing protein 4 (Homo sapiens); assay: PROTAC activity at BRD4/VHL E3 ligase in human LS174T dbet1 resistant cells assessed as MYC mRNA level at 500 to 1000 nM for 24 hrs by RT-qPCR analysis; format: cell-based; conditions: dose 500-1000 nM
In short: (§2)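 Resistant LS174t cells were derived by four months' exposure to rising dBET1 concentrations, with outgrowing cells expanded. Resistant and parental cells were then treated and analysed for BRD4 and MYC protein by western blot (GAPDH/β-actin control) and for MYC mRNA by qPCR normalised to PPIA/ACTB (ΔΔCq).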

[6] = biological target: T1, von Hippel-Lindau disease tumor suppressor/Bromodomain-containing protein 4 (Homo sapiens); assay: PROTAC activity at BRD4/VHL E3 ligase in human LS174T cells assessed as decrease in BRD4 protein degradation at 5 to 10 uM for 24 hrs by Western blot analysis; format: cell-based; conditions: dose 5-10 µM
In short: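 Eight CRC lines, including LS174t (RPMI 1640) and SW480 (DMEM/HamsF12), all with 10% FCS, were treated with PROTAC at 5 and 10 µM. BRD4 and MYC proteins were detected by immunoblot (RIPA lysate, 15 µg, 10% gel, primary 1:1,000 overnight at 4 °C), with GAPDH/β-actin as loading control.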

[7] = biological target: T1, von Hippel-Lindau disease tumor suppressor/Bromodomain-containing protein 4 (Homo sapiens); assay: PROTAC activity at BRD4/VHL E3 ligase in human LS174T dbet1 resistant cells assessed as BRD4 protein degradation at 500 to 1000 nM for 24 hrs by Western blot analysis; format: cell-based; conditions: dose 500-1000 nM
In short: as §2

[8] = biological target: T2, Protein cereblon/Bromodomain-containing protein 4 (Homo sapiens) (UniProt O60885+Q96SW2); assay: PROTAC activity at BRD4/Cereblon in human COLO 320 cells assessed as decrease in BRD4 protein degradation at 5 to 10 uM for 24 hrs by Western blot analysis; format: cell-based; conditions: dose 5-10 µM
In short: as §1

[9] = biological target: T2, Protein cereblon/Bromodomain-containing protein 4 (Homo sapiens); assay: PROTAC activity at BRD4/Cereblon in human LS174T cells assessed as BRD4 protein degradation at 1 uM for 2 hrs by Immunofluorescence analysis
[10] = biological target: T2, Protein cereblon/Bromodomain-containing protein 4 (Homo sapiens); assay: PROTAC activity at BRD4/Cereblon in human LS174T cells assessed as complete BRD4 protein degradation at […] for 24 hrs by Western blot analysis; format: cell-based
In short: (§3)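 Cells treated 24 h across 1 nM–10 µM range (fibroblasts at 500/1000 nM). Immunoblot: RIPA lysate with 2.5 mmol/l DTT, 15 µg per lane on 10% SDS-PAGE, nitrocellulose, 5% milk block 1 h. BRD4 or MYC primary 1:1,000 overnight at 4 °C, HRP secondary 1:10,000 for 60 min; GAPDH/β-actin loading control; ECL detection.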

[11] = biological target: T2, Protein cereblon/Bromodomain-containing protein 4 (Homo sapiens); assay: PROTAC activity at BRD4/Cereblon in human Caco-2 cells assessed as decrease in MYC protein expression at 5 to 10 uM for 24 hrs by Western blot analysis; format: cell-based; conditions: dose 5-10 µM
In short: as §1

[12] = biological target: T2, Protein cereblon/Bromodomain-containing protein 4 (Homo sapiens); assay: PROTAC activity at BRD4/Cereblon in human DLD-1 cells assessed as decrease in BRD4 protein degradation at 5 to 10 uM for 24 hrs by Western blot analysis; format: cell-based; conditions: dose 5-10 µM
In short: as §1

[13] = biological target: T2, Protein cereblon/Bromodomain-containing protein 4 (Homo sapiens); assay: PROTAC activity at BRD4/Cereblon in human LS174T cells assessed as decrease in MYC mRNA level at 100 to 1000 nM for 24 hrs by RT-qPCR analysis; format: cell-based; conditions: dose 100-1000 nM
In short: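 Total RNA from 10^6 cells after 24 h treatment, Trizol-extracted and integrity-checked. 0.7 µg reverse transcribed, then SYBR-type qPCR: 95 °C 5 min, 40 cycles of 95 °C 15 s/60 °C 60 s. Melting curves checked. MYC or BRD4 normalised to PPIA and ACTB by ΔΔCq. At least three experiments; means ± SD.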

[14] = biological target: T2, Protein cereblon/Bromodomain-containing protein 4 (Homo sapiens); assay: PROTAC activity at BRD4/Cereblon in human HCT116 p53+/+ cells assessed as decrease in MYC protein expression at 5 to 10 uM for 24 hrs by Western blot analysis; format: cell-based; conditions: HCT-116, dose 5-10 µM
In short: as §1

[15] = biological target: T2, Protein cereblon/Bromodomain-containing protein 4 (Homo sapiens); assay: PROTAC activity at BRD4/Cereblon in human LS174T cells assessed as BRD4 protein degradation at 250 to 500 nM pretreated with thalidomide for 4 hrs by Western blot analysis; format: cell-based; conditions: dose 250-500 nM
[16] = biological target: T2, Protein cereblon/Bromodomain-containing protein 4 (Homo sapiens); assay: PROTAC activity at BRD4/Cereblon in human LS174T-dbet1 resistant cells assessed as MYC protein expression at 500 to 1000 nM for 24 hrs by Western blot analysis; format: cell-based; conditions: dose 500-1000 nM
[17] = biological target: T2, Protein cereblon/Bromodomain-containing protein 4 (Homo sapiens); assay: PROTAC activity at BRD4/Cereblon in human fibroblast cells assessed as decrease in BRD4 protein degradation at 500 to 1000 nM for 24 hrs by Western blot analysis; format: cell-based; conditions: dose 500-1000 nM
In short: as §3

[18] = biological target: T2, Protein cereblon/Bromodomain-containing protein 4 (Homo sapiens); assay: PROTAC activity at BRD4/Cereblon in human HCT116 p53-/- cells assessed as decrease in BRD4 protein degradation at 5 to 10 uM for 24 hrs by Western blot analysis; format: cell-based; conditions: HCT-116, dose 5-10 µM
In short: as §1

Measured: Activity

T1 sequence (P40337 whole entry, looked up, other chains not shown): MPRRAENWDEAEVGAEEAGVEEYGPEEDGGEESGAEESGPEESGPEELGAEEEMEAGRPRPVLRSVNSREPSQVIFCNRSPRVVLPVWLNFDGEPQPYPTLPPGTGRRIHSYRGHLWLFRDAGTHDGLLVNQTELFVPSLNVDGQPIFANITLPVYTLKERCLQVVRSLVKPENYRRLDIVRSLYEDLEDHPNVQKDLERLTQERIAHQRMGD
T2 sequence (Q96SW2 whole entry, looked up, other chains not shown): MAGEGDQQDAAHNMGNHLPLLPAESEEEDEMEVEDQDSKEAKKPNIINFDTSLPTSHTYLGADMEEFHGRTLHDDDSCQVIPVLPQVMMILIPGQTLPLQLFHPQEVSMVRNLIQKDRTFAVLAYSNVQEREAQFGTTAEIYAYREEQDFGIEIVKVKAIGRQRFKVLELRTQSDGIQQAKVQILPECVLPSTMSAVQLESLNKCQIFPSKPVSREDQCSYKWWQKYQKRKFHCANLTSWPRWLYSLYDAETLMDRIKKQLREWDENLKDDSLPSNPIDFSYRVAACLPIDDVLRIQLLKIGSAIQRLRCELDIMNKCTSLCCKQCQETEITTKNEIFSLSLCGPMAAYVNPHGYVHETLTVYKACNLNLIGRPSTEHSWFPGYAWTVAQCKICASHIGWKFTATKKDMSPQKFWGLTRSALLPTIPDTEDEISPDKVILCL

Cc1ncsc1-c1ccc(CNC(=O)[C@@H]2C[C@@H](O)CN2C(=O)[C@@H](NC(=O)COCCOCCOCCNC(=O)C[C@@H]2N=C(c3ccc(Cl)cc3)c3c(sc(C)c3C)-n3c(C)nnc32)C(C)(C)C)cc1
active: [1] | [2] | [3] | [4] | [5] | [6] | [7]

Cc1sc2c(c1C)C(c1ccc(Cl)cc1)=N[C@@H](CC(=O)NCCCCNC(=O)COc1cccc3c1C(=O)N(C1CCC(=O)NC1=O)C3=O)c1nnc(C)n1-2 (stereo partly drawn)
inactive: [15] | [16]
active: [8] | [9] | [10] | [11] | [12] | [13] | [14] | [17] | [18]
